# Calls of active or inactive are those of the source. No cut-off for these calls is given here.
# What was measured:
# Rattus norvegicus [1] = test: Antihyperglycemic activity in albino Wistar rat assessed as reduction in blodd glucose level at 100 mg/kg, po dosed 30 mins before sucrose load and measured 30 to 120 mins post sucrose injection by glucometry; format: functional, organism-based
# Method in brief: (§1)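 Normal albino rats given an oral sucrose load, with a single oral dose of 100 mg/kg b.wt. Blood glucose profile followed after the load, and glucose AUC taken over 0–2 h. Percent inhibition of the postprandial rise in blood glucose calculated against control. Mean % change in 5 animals per group.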
# L6 [2] = test: Stimulation of [3H]2-deoxyglucose uptake in rat L6 cells at 10 uM incubated for 16 hrs by scintillation counting method; format: functional, cell-based
# Method in brief: (§2)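 L6 myotubes incubated with the compound […]; insulin at 100 nM for 20 min served as the positive control. Uptake of ³H-2-deoxyglucose measured and expressed as fold stimulation relative to the control condition.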
# L6 [3] = test: Stimulation of [3H]2-deoxyglucose uptake in rat L6 cells incubated for 16 hrs by scintillation counting method; format: functional, cell-based; method in brief: as §2
# L6 [4] = test: Stimulation of [3H]2-deoxyglucose uptake in rat L6 cells at 2.5 uM incubated for 16 hrs by scintillation counting method; format: functional, cell-based; method in brief: as §2
# L6 [5] = test: Stimulation of [3H]2-deoxyglucose uptake in rat L6 cells at 10 uM incubated for 16 hrs by scintillation counting method relative to untreated control; format: functional; method in brief: as §2
# HepG2 [6] = test: Stimulation of [3H]2-deoxyglucose uptake in human HepG2 cells at 10 uM incubated for 16 hrs by scintillation counting method; format: functional, cell-based
# HepG2 [7] = test: Inhibition of glucagon-mediated glucose release in human HepG2 cells at 10 uM incubated for 24 hrs by Amplex red glucose/glucose oxidase assay; format: functional, cell-based
# L6 [8] = test: Cytotoxicity in rat L6 cells assessed as reduction in cell viability at 1 to 50 uM by MTT assay; format: cell-based; conditions: l6, 50 µM
# Rattus norvegicus [9] = test: Antihyperglycemic activity in albino Wistar rat assessed as inhibition of postprandial hyperglycemia at 100 mg/kg, po dosed 30 mins before sucrose load and measured 30 to 120 mins post sucrose injection by glucometry; format: functional; method in brief: as §1
# Rattus norvegicus [10] = test: Antihyperglycemic activity in Sprague-Dawley rat model of STZ-induced diabetes assessed as improvement on glucose tolerance at 100 mg/kg, po dosed 30 mins before sucrose load and measured after 5 hrs post sucrose load by glucometry; format: functional
# Method in brief: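 Sucrose-challenged streptozotocin-induced diabetic rats, single oral dose of 100 mg/kg b.wt. Blood glucose profile followed after sucrose load, and glucose AUC taken over 0–24 h. Percent improvement in glucose tolerance calculated at 5 h post sucrose load. Values are mean % change in 5 animals per group, compared with control.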
# Mus musculus [11] = test: Antihyperglycemic activity in db/db mouse assessed as reduction in blood glucose level at 3 to 30 mg/kg, po qd for 15 days by oral glucose tolerance test; format: functional, organism-based
# Method in brief: (§3)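 Type 2 diabetic db/db mice dosed orally once a day for 15 days at 3, 10 or 30 mg/kg, with pioglitazone at 10 mg/kg as standard. Blood glucose measured daily and profile compared with vehicle-treated animals. Mean % change in 5 animals per group.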
# Mus musculus [12] = test: Antihyperglycemic activity in db/db mouse assessed as reduction in blood glucose level at 30 mg/kg, po qd and measured on day 7 by oral glucose tolerance test; format: functional, organism-based; method in brief: as §3
# Mus musculus [13] = test: Toxicity in db/db mouse assessed as effect on body weight level at 3 to 30 mg/kg, po qd for 15 days by oral glucose tolerance test; format: organism-based; conditions: in vivo, 360 h
# Mus musculus [14] = test: Toxicity in db/db mouse assessed as effect on food intake level at 3 to 30 mg/kg, po qd for 15 days by oral glucose tolerance test; format: organism-based; conditions: in vivo, 360 h
# Mus musculus [15] = test: Antihyperglycemic activity in db/db mouse assessed as improvement on glucose tolerance by measuring blood glucose AUC level at 3 mg/kg, po qd for 10 days by oral glucose tolerance test; format: functional
# Method in brief: (§4)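 db/db mice dosed orally once daily for 15 consecutive days at 3, 10 or 30 mg/kg, with vehicle controls and pioglitazone at 10 mg/kg. Oral glucose tolerance tests on day 10 and day 15. Overall improvement in glucose tolerance calculated against vehicle control. Mean % change in 5 animals per group.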
# Mus musculus [16] = test: Antihyperglycemic activity in db/db mouse assessed as improvement on glucose tolerance by measuring blood glucose AUC level at 10 mg/kg, po qd for 10 days by oral glucose tolerance test; format: functional; method in brief: as §4
# Mus musculus [17] = test: Antihyperglycemic activity in db/db mouse assessed as improvement on glucose tolerance by measuring blood glucose AUC level at 30 mg/kg, po qd for 10 days by oral glucose tolerance test; format: functional; method in brief: as §4
# Mus musculus [18] = test: Antihyperglycemic activity in db/db mouse assessed as improvement on glucose tolerance by measuring blood glucose AUC level at 3 mg/kg, po qd for 15 days by oral glucose tolerance test; format: functional; method in brief: as §4
# Mus musculus [19] = test: Antihyperglycemic activity in db/db mouse assessed as improvement on glucose tolerance by measuring blood glucose AUC level at 10 mg/kg, po qd for 15 days by oral glucose tolerance test; format: functional; method in brief: as §4
# Mus musculus [20] = test: Antihyperglycemic activity in db/db mouse assessed as improvement on glucose tolerance by measuring blood glucose AUC level at 30 mg/kg, po qd for 15 days by oral glucose tolerance test; format: functional; method in brief: as §4
# Mus musculus [21] = test: Antihyperglycemic activity in db/db mouse assessed as improvement on glucose tolerance by measuring blood glucose AUC level at 3 to 30 mg/kg, po qd for 10 days by oral glucose tolerance test; format: functional, organism-based; method in brief: as §4
smiles,measurement,setting,value
COC(=O)c1c(SC)cc(-c2ccc(C)cc2)c2c1-c1cn(-c3ccccc3)nc1CC2,Activity,Rattus norvegicus [1],Active
same,Activity,L6 [2],Active
same,Activity,L6 [3],Dose-dependent effect
same,Activity,L6 [4],Active
same,fold change (FC),L6 [5],2
same,Activity,HepG2 [6],Active
same,inhibition,HepG2 [7],Active
same,Activity,L6 [8],Non-Toxic
same,inhibition in vivo at 100 mg/kg,Rattus norvegicus [9],35.8%
same,Activity,Rattus norvegicus [10],23.1%
same,Activity,Mus musculus [11],Dose-dependent effect
same,Activity,Mus musculus [12],Active
same,Activity,Mus musculus [13],Non-Toxic
same,Activity,Mus musculus [14],Non-Toxic
same,Activity,Mus musculus [15],7.84%
same,Activity,Mus musculus [16],13.9%
same,Activity,Mus musculus [17],25.7%
same,Activity,Mus musculus [18],13.2%
same,Activity,Mus musculus [19],20.1%
same,Activity,Mus musculus [20],31.6%
same,Activity,Mus musculus [21],Dose-dependent effect
